Bioassay records: PubChem, several laboratories
Shown are actives, neighbours in structure and some others; about 27% of the full set was active somewhere.
Rev-RRE block: HIV-1 Rev-RRE binding inhibitors, primary screen, biochemical, FRET, protein-RNA interaction; hit rate 0.79% among 97,000; Rev peptide-RRE RNA binding; AID 704, 2007; inhibition, % at 8 µM; P05866;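 active means inhibition above the screen-wide mean plus 3 SD, cut at about 35% in these data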
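Assay system: labelled RRE RNA duplex and labelled Rev peptide / Medium: HEPES pH 7.5 salt buffer with EDTA / Reagent: labelled Rev peptide / Schedule: 5 + 15 min at 25 °C / Signal: FRET, excitation 480 nm, emission 540 nm donor and 671 nm acceptor / Benchmarks: DMSO and neomycin B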
Cav32 inh: Cav3.2 calcium influx blockers – cell-based, Fluo-4 calcium fluorescence, FDSS, MLSMR library, primary screen. Cav3.2-expressing cells; hits give low values. B-score at 10 µM. hit rate 4% among 100,000. AID 449739, 2010;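 active means single-dose well whose peak fluorescence ratio is a statistical outlier from its plate by either plate-standardised score or position-corrected B-score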
Target sequence (O95180 whole entry, looked up): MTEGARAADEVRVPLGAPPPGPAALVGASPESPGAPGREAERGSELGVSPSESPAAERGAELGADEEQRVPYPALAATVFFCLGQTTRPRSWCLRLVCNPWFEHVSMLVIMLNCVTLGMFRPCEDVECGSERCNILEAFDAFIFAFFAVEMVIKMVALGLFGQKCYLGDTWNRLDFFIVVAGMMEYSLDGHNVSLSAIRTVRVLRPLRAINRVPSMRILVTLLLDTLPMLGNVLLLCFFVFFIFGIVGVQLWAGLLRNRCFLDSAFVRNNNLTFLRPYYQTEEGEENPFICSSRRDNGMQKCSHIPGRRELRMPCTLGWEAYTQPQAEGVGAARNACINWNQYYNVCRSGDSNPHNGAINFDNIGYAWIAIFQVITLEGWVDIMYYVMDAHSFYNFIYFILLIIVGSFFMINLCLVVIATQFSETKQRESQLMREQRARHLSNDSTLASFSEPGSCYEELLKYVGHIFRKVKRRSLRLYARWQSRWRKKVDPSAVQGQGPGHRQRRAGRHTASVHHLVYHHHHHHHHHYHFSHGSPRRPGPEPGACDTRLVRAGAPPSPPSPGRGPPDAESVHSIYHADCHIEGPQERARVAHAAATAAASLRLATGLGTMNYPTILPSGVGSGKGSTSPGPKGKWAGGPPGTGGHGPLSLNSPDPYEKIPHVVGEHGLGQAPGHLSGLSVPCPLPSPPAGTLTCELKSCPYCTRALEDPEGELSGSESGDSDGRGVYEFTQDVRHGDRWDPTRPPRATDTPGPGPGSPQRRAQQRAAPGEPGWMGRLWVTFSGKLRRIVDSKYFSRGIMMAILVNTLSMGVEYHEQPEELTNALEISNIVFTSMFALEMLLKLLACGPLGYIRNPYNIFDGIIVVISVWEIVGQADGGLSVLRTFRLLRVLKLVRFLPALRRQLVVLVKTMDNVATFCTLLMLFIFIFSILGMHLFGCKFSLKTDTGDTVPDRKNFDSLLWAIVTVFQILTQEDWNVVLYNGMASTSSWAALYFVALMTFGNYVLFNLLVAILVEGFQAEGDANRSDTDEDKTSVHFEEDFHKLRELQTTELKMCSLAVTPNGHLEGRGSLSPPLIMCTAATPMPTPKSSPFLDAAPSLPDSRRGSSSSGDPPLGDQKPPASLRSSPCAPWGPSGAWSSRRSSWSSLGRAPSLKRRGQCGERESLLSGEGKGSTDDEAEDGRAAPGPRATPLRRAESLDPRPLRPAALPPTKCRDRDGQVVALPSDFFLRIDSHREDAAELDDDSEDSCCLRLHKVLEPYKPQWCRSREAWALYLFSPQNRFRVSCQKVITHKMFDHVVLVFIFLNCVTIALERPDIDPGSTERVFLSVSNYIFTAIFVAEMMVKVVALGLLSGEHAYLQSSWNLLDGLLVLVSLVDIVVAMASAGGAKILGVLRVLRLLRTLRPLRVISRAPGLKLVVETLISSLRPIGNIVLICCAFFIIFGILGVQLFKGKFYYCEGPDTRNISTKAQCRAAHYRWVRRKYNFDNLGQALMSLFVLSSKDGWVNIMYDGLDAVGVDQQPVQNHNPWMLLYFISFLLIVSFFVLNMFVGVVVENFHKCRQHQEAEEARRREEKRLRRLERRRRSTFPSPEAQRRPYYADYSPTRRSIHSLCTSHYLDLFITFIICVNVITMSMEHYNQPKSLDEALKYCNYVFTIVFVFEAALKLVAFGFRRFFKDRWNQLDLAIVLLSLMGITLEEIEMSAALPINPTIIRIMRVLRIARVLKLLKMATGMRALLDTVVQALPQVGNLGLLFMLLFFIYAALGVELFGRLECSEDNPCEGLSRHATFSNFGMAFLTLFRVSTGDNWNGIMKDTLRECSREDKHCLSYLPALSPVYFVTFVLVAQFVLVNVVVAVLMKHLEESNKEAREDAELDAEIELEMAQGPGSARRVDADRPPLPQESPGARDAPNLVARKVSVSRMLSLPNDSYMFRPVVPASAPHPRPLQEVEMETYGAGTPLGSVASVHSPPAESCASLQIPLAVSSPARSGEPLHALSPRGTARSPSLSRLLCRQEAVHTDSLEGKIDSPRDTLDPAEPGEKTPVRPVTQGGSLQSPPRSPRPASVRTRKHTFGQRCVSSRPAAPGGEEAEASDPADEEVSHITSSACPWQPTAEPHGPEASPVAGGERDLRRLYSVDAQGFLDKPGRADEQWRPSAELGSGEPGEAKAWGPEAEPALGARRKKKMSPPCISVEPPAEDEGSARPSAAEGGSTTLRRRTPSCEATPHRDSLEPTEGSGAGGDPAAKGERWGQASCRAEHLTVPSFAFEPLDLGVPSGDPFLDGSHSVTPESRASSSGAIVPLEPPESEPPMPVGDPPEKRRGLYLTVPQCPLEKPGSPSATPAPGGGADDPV
CYP2C9 act: human CYP2C9 activators, primary screen, biochemical, luminescence; recombinant CYP2C9, luciferin-H conversion; hits give high values; factor 1 = untreated enzyme, 0 = blocked; activation factor at 5 µM; hit rate 1.4% among 96,000; AID 1024, 2008;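 active means activation factor of 2 or more for CYP2C9 at a 5 µM dose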
CYP2C9 inh: blockers of cytochrome P450 2C9 activity – biochemical, luminescence, ADME assay, primary screen. CYP2C9 Supersomes, luciferin-H conversion. inhibition, % at 5 µM. hit rate 20% among 96,000. AID 777, 2007;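 active means blocking of liver enzyme CYP2C9 beyond about 50% at 5 µM, limit read from the data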
CYP2C19 activ: human CYP2C19 activators, primary screen, biochemical, luminescence; recombinant CYP2C19, luciferin-H EGE luminescence; hits give high values; 0 = fully inhibited enzyme, 1 = untreated enzyme; activation factor at 5 µM; 96,000 tested, under 10 active; Cytochrome P450 2C19 (Homo sapiens), P33261;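 active means activation factor of at least 2 at 5 µM in the primary screen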
CYP2C19 inhib: blockers of cytochrome P450 2C19 activity – biochemical, luminescence, ADME assay, primary screen; P33261; inhibition, % at 5 µM; hit rate 21% among 96,000; AID 778, 2007; CYP2C19 Supersomes, luciferin-H EGE luminescence, 30 min;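 active means CYP2C19 inhibition above a set limit at 5 µM in the primary screen, cut at about 50% in these data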
Numbers stand for hits; i = inactive; nt = not tested or not shown.

SMILES | Rev-RRE block | Cav32 inh | CYP2C9 act | CYP2C9 inh | CYP2C19 activ | CYP2C19 inhib
Cc1c(C(=O)O)oc2ccc(S(=O)(=O)N(CC(C)C)CC(C)C)cc12 | nt | i | i | i | i | i
O=C(CCCNS(=O)(=O)c1cccc2nsnc12)NCCc1ccccc1 | i | i | i | i | i | i
CCC(C)NC(=O)CSc1nc2ccccc2c(=O)n1Cc1ccc(OC)cc1 (configuration not stated) | i | i | i | i | i | 85
CC1CCc2c(sc3nc(SCC(=O)NCc4ccco4)nc(N)c23)C1 (configuration not stated) | i | i | i | 61 | i | i
Cc1nc2cc(F)ccc2n1C1CCN(S(=O)(=O)c2ccccc2)CC1 | i | i | i | 74.0 | i | i
CCc1c(C)nc(N)n2c(SCC(=O)N3CCCc4ccccc43)nnc12 | i | i | i | i | i | i
NC(=O)CSc1ncc(-c2ccccc2)[nH]1 | i | i | i | i | i | i
CC(C)(C)NC(=O)C1CCN(C(=O)c2ccc(Br)cc2)CC1 | i | i | i | i | i | i
Cn1cc(C(=O)Nc2ccc(F)c(F)c2)cn1 | i | i | i | i | i | i
CC(=O)Nc1ccc(S(=O)(=O)N2CCCc3ccccc32)cc1 | i | i | i | i | i | i
Cc1ccc(S(=O)(=O)NC(C)C(=O)Nc2ccc(C(N)=O)cc2)cc1 (configuration not stated) | i | i | i | i | i | i
CCOC(=O)c1ccc(NC(=O)CSc2nnc(-c3ccncc3)n2C)cc1 | i | i | i | 73 | i | 69
O=C(Cn1c(=O)[nH]c2ccsc2c1=O)N1CCN(c2ccc(F)cc2)CC1 | i | i | nt | nt | nt | nt
COc1ccccc1S(=O)(=O)Cc1ccc(C(=O)N2CCN(c3ccccn3)CC2)o1 | nt | i | i | 51 | i | 53
COc1ccc(C2=NOC(C(=O)NCCN3CCOCC3)C2)cc1 (configuration not stated) | i | i | i | i | i | i
CCOC(=O)c1ccc(CNC(=O)c2n[nH]c(=O)c3ccccc23)o1 | i | i | i | i | i | i
CC(C)Cc1[nH]c(=O)c(C#N)c2c1CCCC2 | i | i | i | i | i | i
CCOc1ccc(C(C)(C)C)cc1S(=O)(=O)N1CC(C)OC(C)C1 (configuration not stated) | i | i | i | 63.0 | i | 79.2
COC(=O)c1ccsc1NC(=O)CN1CCN(Cc2ccc3c(c2)OCO3)CC1 | i | i | i | 56.0 | i | i
COc1cc(OC)c(Cl)cc1N | nt | i | i | i | i | i
Cc1ccc(C(=O)N(c2ccccn2)C(C)c2ccco2)cc1 (configuration not stated) | i | i | i | i | i | 80
COC(=O)CSC1=C(C#N)C(c2ccc(C)cc2)C2=C(CCCC2=O)N1 (configuration not stated) | i | i | i | i | i | i
O=S1(=O)N=C(Oc2cccc3ccccc23)c2ccccc21 | i | i | nt | nt | nt | nt
Cc1cc(C)n(Cc2ccc(C(=O)O)cc2)n1 | i | i | i | i | i | i
COC(=O)c1cc(Br)c(=O)n(-c2ccccc2OC)c1 | i | i | i | i | i | i
SMILES | Rev-RRE block | Cav32 inh | CYP2C9 act | CYP2C9 inh | CYP2C19 activ | CYP2C19 inhib
Cc1ccc(OCC(O)Cn2c(NCCc3ccccc3)nc3c2c(=O)[nH]c(=O)n3C)cc1 (configuration not stated) | i | nt | i | i | i | 51
CCN(CC)CCNc1nc2cc(OC)c(OC)cc2c2nc(-c3ccccc3)nn12 | i | i | i | i | i | i
CCOC(=O)CSC1=C(C#N)C(C)C2=C(CCCC2=O)N1 (configuration not stated) | i | i | i | i | i | 94.0
CCOc1ccccc1NC1c2ccccc2C(=O)N1c1cccnc1 (configuration not stated) | i | i | i | i | i | 52
COCCNS(=O)(=O)c1ccc2c(c1)C(=O)c1cc(S(=O)(=O)NCCOC)ccc1-2 | i | i | i | 64 | i | i
CCCCOCCCNC(=O)c1c(-c2ccccc2)noc1C | i | i | i | i | i | 67.9
CCOC(=O)c1[nH]c2ccc(OC)cc2c1N=CN(C)C | i | i | i | i | i | i
C#CCOCCOCCOCCNc1nc(N2CCN(C(=O)[C@H]([C@@H](C)CC)n3cc([C@@H](N)CC(C)C)nn3)CC2)nc(N2CCN(C(=O)[C@H]([C@@H](C)CC)n3cc([C@@H](N)CC(C)C)nn3)CC2)n1 | nt | i | nt | nt | nt | nt
CC(=O)OCC(=O)Nc1ccc(C(C)=O)cc1 | i | i | i | i | i | i
Cn1nc(-c2ccc(C(=O)Nc3cccc(Cl)c3)cc2)c2ccccc2c1=O | i | i | i | i | i | 51
COc1ccc(NC(=O)C2CCCN(C)C2)cc1OCC(C)C (configuration not stated) | i | i | nt | nt | nt | nt
Cc1c(C(=O)Nc2ccc(Cl)cc2)c2ccccn2c1C(=O)c1ccc([N+](=O)[O-])cc1 | i | -7.1 | i | 81 | i | i
COc1ccc(-c2c3c(=O)n(C)c(=O)n(C)c3cn2C2CCCCC2)cc1 | i | i | i | 77 | i | 70
N#Cc1c(Sc2ncc(C(F)(F)F)cc2Cl)nsc1C/C=N\OCc1ccccc1Br | 69 | i | i | i | i | i
COC(=O)c1ccccc1NC(=O)CN1CCOCC1 | i | i | i | i | i | i
CCNC(=S)NNC(=O)c1cc(-c2ccccc2C)nc2ccccc12 | i | i | i | 60 | i | i
O=C(Nc1ccc(Cl)cc1)NC1CCCCC1 | i | i | i | i | i | i
Cc1ccsc1C1Nc2ccc3ncccc3c2C2=C1C(=O)CCC2 (configuration not stated) | i | i | i | 85 | i | 90
O=S(=O)(c1ccc(Oc2ccccc2)cc1)N1CCOCC1 | i | i | i | 57 | i | i
CCOc1cc(NC(=O)c2ccco2)c(OCC)cc1NC(=O)c1cc(OC)c(OC)c(OC)c1 | i | i | i | 57 | i | i
CCOc1ccc(Nc2oc(-c3ccccc3Cl)nc2C#N)cc1 | i | i | i | 76 | i | i
c1ccc(CSc2ncn(-c3ccccc3)n2)cc1 | i | i | i | 79.3 | i | 85.3
CC(C)(O)c1nnn(-c2ccccc2)c1C(F)(F)F | i | i | i | i | i | 75
COCCN=C1Sc2nc3c(C)cccc3cc2CN1Cc1ccco1 | i | i | i | 57.2 | i | i
COC(=O)c1ccc(OCC(=O)c2ccc(O)cc2O)cc1 | nt | i | i | i | i | i
Cn1nnnc1SCC(=O)Nc1nc(-c2ccccc2)c(-c2ccccc2)o1 | i | i | i | i | i | i
Cc1ccc(-c2nn(CC(=O)N(C)C)c(=O)c3ccccc23)cc1S(=O)(=O)N(C)C | i | i | i | 62.2 | i | i
COc1ccccc1N(C)S(=O)(=O)c1ccc(C(=O)NC2=NCCS2)cc1 | i | i | nt | nt | nt | nt
CCOC(=O)c1c(NC(=O)CSc2nc(C)cc(C)c2C#N)sc(C(C)=O)c1C | i | nt | i | i | i | i
COc1ccc(-n2cc(C(=O)c3cc4ccccc4oc3=O)c(C(C)=O)n2)cc1 | i | i | i | i | i | i
